In ChEMBL document CHEMBL1131325, “Synthesis and antiviral evaluation of certain novel pyrazinoic acid C-nucleosides” (J Med Chem, 1998):

Experiments:
Human alphaherpesvirus 1 = assay: Compound was evaluated for the antiviral activity by their capacity to inhibit the replication of HSV-1 virus; format: functional, organism-based
Procedure, shortened: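 HSV-1 (KOS strain) ELISA in BSC-1 cells, 10 000 cells/well in MEM(E) + 10% calf serum, after overnight culture at 37 °C. Drug was added in quadruplicate with 100 pfu/well virus and incubated 3 days at 37 °C. Detection used HRP-conjugated rabbit anti-HSV-1 with TMB substrate, read at 450/570 nm. IC50 came from regression of % absorbance reduction vs. log concentration. Acyclovir was the positive control.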

Human betaherpesvirus 5 = assay: Compound was evaluated for antiviral activity by their capacity to inhibit replication of HCMV virus; format: functional, organism-based
Procedure, shortened: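 Towne strain HCMV (plaque-purified isolate P₀) plaque reduction in HFF cells in 24-well dishes, ~100 pfu/cm² cell sheet. After adsorption, compound in growth medium was added at 4–8 concentrations in duplicate wells. Incubation was 10–12 days at 37 °C, then crystal violet fixation/staining and microscopic plaque counts. IC50 came from linear regression of % plaque reduction vs. log concentration. Ganciclovir served as positive control.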

HFF = assay: Cytotoxicity for the compound was determined in uninfected stationary human foreskin fibroblasts (HFF) cells.; format: functional, cell-based
Procedure, shortened: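 Stationary HFF monolayers not affected by virus in the HCMV plaque assay were examined microscopically for cytotoxicity. Visual scoring was done at the time of plaque enumeration, after 10–12 days at 37 °C. IC50 came from regression against log concentration.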

KB = assay: Cytotoxicity for the compound was determined by the inhibition of the growing KB cells.; format: functional, cell-based; settings: Homo sapiens
Procedure, shortened: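 KB cell growth was measured over two population doublings. Cells were plated at 3000–5000/well, cultured overnight, then compound was added in quadruplicate at 6–8 concentrations for 48 h at 37 °C in CO₂. Cells were fixed in 95% ethanol, stained with 0.1% crystal violet, eluted with 0.1 N HCl/ethanol and read at 570 nm. IC50 came from regression vs. log concentration. The positive control was 2-acetylpyridine thiosemicarbazone.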

Structure (SMILES)	IC50 (Human alphaherpesvirus 1) [µM]	IC50 (Human betaherpesvirus 5) [µM]	IC50 (HFF) [µM]	IC50 (KB) [µM]
OC[C@H]1O[C@@H](c2ncc(Cl)nc2Cl)[C@H](O)[C@@H]1O		70	> 100	
NC(=O)c1nc([C@@H]2O[C@H](CO)[C@@H](O)[C@H]2O)c(N)nc1Cl	> 100	> 100	> 100	> 100
Nc1nc2c(ncn2COC(CO)CO)c(=O)[nH]1 [GANCICLOVIR]	1.8		> 100	> 100

Continued, in another order:

IC50 (Human alphaherpesvirus 1) [µM]	IC50 (Human betaherpesvirus 5) [µM]	Structure (SMILES)	IC50 (HFF) [µM]	IC50 (KB) [µM]
20	3.2	CCOC(=O)c1nc([C@@H]2O[C@H](CO)[C@@H](O)[C@H]2O)c(Cl)nc1Cl	3.2	20
> 100	> 100	CCOc1nc(Cl)c(C(N)=O)nc1[C@@H]1O[C@H](CO)[C@@H](O)[C@H]1O	> 100	> 100
> 100	> 100	COc1nc(Cl)c(C(N)=O)nc1[C@@H]1O[C@H](CO)[C@@H](O)[C@H]1O	> 100	> 100
> 100	> 100	CCOC(=O)c1nc([C@@H]2O[C@H](CO)[C@@H](O)[C@H]2O)c(N)nc1Cl	> 100	> 100
> 100	> 100	CCOC(=O)c1nc([C@@H]2O[C@H](CO)[C@@H](O)[C@H]2O)c(NC)nc1Cl	> 100	> 100
